Measured values: paper PMC12343878 (Communications Biology, 2025)
Square brackets hold non-standard residues; d marks the D form. Peptide text beside a SMILES is read from it. * marks the point of attachment. X1 = CCCCCCCCCCCCCCCC(=O)OC[C@H](COP(=O)(O)OCCNC(=O)CCCc1ccc(N2C(=O)CC(*)C2=O)cc1)OC(=O)CCCCCCCCCCCCCCC; pS = N[C@@H](COP(=O)(O)O)C(=O)O

Experiments:
[1] = target: CD4 lipo-peptide (di-leucine peptide derived from the phosphorylated cytoplasmic tail of CD4, lipid-conjugated); test: Langmuir trough surface-pressure tensiometry
[2] = target: TGN38 lipo-peptide (Yxxφ-containing peptide derived from the cytoplasmic tail of TGN38, lipid-conjugated); test: Langmuir trough surface-pressure tensiometry
[3] = target: CD4 lipo-peptide (di-leucine peptide derived from the phosphorylated cytoplasmic tail of CD4, lipid-conjugated); test: specular neutron reflectometry
[4] = target: TGN38 lipo-peptide (Yxxφ-containing peptide derived from the cytoplasmic tail of TGN38, lipid-conjugated); test: specular neutron reflectometry
[5] = Surface pressure - area isotherms of PM model membranes; format: physicochemical; settings: T = 21 ± 0.5 °C
[6] = target: T1, AP2 (UniProt P18484+P62743+P63010+P84092); test: High-resolution SNR rigid-body modeling of membrane-bound AP2; format: binding
How it was run: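 Measured on the FIGARO time-of-flight reflectometer at 0.6° and 3.7°, 7% dλ/λ, Qz 0.007–0.25 Å−1, in 100% and 8.1% D2O contrasts. Trough monolayers at 25 ± 1 mN/m were measured before and after AP2 injection into the subphase (final 10 nM). SLD profiles were calculated from energy-minimised open, open+ and closed AP2 models (PDB […], 6qh6, 2vgl) to fit orientation and position. Fractional coverage is given as mean ± SD, n = 256.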

[7] = target: T1, AP2; test: Equilibrium tensiometry binding analysis
[8] = target: T1, AP2; test: SNR low-resolution slab model of membrane-bound AP2 on Langmuir monolayers; format: binding; settings: AP2 10 nM
How it was run: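 Langmuir-trough monolayers held at 25 ± 1 mN/m were measured on the FIGARO reflectometer, then AP2 was injected beneath them to a final bulk concentration of 10 nM. Settings were two incidence angles (0.6°, 3.7°), 7% wavelength resolution and Qz 0.007–0.25 Å−1, with 100% D2O and 8.1% D2O contrasts. The bound protein was fitted as a slab of constant SLD. Fit errors were ±1σ, checked against triplicate measurements.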

[9] = SNR of Langmuir lipid monolayers before AP2; format: physicochemical; settings: Π0 = 25 ± 0.5 mN/m
[10] = target: T1, AP2; test: Fluid-phase tapping-mode AFM of transferred monolayers; settings: CD4-presenting monolayers
How it was run: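 Monolayers were transferred from a Langmuir trough onto glass coverslips by Langmuir–Schaeffer and imaged by fluid-phase tapping-mode AFM. Scans were 5 μm at 256×256 pixels and 1 Hz. A droplet of HKM buffer containing recombinant AP2 was spread and imaged before evaporation. Thickness profiles (n = 10) were Gaussian-fitted to give mean ± SD.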

T1 sequence (P63010 1-591): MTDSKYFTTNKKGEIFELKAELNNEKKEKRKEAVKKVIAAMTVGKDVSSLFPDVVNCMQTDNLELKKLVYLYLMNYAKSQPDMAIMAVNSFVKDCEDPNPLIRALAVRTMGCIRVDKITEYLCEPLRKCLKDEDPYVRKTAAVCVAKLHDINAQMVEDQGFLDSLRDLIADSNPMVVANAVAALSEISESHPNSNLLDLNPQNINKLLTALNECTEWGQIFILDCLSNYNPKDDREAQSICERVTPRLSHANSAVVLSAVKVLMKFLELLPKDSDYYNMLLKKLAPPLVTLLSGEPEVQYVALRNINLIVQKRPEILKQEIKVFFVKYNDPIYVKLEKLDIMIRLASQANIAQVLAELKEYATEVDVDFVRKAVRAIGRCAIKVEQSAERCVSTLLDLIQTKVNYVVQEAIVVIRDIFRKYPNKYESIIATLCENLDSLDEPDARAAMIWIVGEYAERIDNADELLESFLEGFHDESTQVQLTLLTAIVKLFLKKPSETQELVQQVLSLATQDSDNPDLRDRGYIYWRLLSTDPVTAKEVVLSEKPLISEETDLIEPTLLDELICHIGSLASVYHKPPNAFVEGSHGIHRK
T1 sequence (P84092 whole entry): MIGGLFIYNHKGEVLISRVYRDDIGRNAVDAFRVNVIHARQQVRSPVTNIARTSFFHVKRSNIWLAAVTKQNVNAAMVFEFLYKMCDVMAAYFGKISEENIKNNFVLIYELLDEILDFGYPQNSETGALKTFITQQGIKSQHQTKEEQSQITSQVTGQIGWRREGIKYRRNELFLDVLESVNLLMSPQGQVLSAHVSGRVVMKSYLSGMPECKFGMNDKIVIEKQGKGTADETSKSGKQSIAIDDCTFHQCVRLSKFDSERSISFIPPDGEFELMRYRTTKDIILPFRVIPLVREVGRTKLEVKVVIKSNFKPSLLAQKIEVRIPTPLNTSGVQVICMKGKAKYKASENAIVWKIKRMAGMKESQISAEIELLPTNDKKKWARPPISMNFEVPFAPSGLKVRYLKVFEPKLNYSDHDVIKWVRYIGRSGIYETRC
T1 sequence (P18484 1-621): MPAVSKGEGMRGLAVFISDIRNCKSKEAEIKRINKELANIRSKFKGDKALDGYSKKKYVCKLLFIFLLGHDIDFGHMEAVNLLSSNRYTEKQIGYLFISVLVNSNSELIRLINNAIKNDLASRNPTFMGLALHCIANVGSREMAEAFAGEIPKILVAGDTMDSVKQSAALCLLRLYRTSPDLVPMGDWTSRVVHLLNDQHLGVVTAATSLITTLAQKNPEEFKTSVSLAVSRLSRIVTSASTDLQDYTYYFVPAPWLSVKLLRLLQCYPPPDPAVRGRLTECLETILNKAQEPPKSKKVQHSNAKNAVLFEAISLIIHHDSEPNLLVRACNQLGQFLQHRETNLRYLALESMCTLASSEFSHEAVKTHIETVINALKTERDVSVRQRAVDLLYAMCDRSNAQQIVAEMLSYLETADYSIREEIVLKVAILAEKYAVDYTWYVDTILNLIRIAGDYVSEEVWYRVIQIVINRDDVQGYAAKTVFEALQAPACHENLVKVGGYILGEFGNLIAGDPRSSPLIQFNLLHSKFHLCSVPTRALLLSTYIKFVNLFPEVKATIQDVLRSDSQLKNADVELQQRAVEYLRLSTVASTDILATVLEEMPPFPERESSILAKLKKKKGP
T1 sequence (P62743 whole entry): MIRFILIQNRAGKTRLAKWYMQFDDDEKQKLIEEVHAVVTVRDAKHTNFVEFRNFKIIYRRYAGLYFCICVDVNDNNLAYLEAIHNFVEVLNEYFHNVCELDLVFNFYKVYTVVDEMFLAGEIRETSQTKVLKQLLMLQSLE
Chain of AP2 (recombinant adaptor protein complex 2, hetero-tetramer) (P18484 whole entry): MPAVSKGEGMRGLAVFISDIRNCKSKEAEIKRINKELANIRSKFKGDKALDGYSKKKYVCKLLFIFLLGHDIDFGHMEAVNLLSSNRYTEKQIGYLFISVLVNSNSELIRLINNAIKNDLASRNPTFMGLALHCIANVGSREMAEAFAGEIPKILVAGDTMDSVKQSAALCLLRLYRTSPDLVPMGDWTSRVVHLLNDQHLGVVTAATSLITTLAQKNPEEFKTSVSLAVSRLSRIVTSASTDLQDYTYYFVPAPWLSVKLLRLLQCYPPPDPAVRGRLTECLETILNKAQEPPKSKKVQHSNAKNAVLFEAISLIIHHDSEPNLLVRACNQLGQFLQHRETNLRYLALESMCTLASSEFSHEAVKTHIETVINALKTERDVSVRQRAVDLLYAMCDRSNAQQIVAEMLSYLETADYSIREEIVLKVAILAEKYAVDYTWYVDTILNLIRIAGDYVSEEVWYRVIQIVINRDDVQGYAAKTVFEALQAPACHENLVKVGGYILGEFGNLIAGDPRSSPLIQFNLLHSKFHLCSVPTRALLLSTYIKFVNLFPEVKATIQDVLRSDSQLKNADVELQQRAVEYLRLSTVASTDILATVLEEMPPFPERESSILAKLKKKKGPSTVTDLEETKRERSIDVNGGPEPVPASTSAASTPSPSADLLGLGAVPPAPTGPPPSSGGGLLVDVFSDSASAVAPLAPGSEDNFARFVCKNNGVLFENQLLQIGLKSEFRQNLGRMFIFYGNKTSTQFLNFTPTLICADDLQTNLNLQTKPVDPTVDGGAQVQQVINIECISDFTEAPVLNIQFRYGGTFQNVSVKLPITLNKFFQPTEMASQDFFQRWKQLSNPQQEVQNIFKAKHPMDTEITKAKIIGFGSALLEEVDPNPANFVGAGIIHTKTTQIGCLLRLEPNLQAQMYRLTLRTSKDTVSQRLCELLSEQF
Chain of AP2 (recombinant adaptor protein complex 2, hetero-tetramer) (P63010 whole entry): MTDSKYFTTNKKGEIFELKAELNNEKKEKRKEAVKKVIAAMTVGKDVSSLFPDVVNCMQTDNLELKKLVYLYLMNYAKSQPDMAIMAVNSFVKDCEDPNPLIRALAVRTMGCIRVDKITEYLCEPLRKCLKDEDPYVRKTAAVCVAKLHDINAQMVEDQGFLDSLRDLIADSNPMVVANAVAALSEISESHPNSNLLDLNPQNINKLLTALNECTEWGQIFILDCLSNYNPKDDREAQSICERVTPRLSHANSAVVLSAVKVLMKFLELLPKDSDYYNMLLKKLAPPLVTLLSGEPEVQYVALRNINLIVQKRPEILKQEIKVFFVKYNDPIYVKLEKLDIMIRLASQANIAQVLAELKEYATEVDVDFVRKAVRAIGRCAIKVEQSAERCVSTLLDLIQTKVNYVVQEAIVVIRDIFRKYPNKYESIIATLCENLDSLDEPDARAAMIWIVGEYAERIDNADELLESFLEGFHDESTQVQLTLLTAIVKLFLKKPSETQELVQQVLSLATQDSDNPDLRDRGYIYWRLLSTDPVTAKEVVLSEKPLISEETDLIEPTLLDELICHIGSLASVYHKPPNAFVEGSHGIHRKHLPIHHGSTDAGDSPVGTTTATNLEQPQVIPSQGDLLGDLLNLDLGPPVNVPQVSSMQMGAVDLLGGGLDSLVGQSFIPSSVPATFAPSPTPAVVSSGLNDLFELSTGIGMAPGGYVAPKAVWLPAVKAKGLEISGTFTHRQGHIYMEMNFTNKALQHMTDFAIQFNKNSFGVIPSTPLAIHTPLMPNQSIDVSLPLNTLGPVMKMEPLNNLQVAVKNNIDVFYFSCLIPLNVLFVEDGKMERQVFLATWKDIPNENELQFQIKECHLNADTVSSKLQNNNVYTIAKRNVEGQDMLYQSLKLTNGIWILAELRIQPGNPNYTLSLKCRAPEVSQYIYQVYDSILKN
Chain of AP2 (recombinant adaptor protein complex 2, hetero-tetramer) (P84092 whole entry): as the sequence (P84092 whole entry) above
Chain of AP2 (recombinant adaptor protein complex 2, hetero-tetramer) (P62743 whole entry): as the sequence (P62743 whole entry) above

Q: Which Kd [1] does the source give for “AP2 (recombinant adaptor protein complex 2, hetero-tetramer) (from UniProt P18484 1-938; P63010 1-937; P84092 1-435; P62743 1-142)” here?
A: 75 nM

Q: And the apparent koff (combined cargo and PtdIns(4,5)P2 binding, monolayer) [1]?
A: 0.00012 s⁻¹

Q: What about the overall Kd (monolayer with cargo and PtdIns(4,5)P2, 35 mN/m) [1] of the same molecule?
A: 93 nM

Q: What about the residence time (1/koff) on the monolayer with PtdIns(4,5)P2 [1] of the same molecule?
A: 8330 s

Q: And the Kd from kinetics (monolayer with cargo and PtdIns(4,5)P2) [2]?
A: 12 nM

Q: What about the overall Kd (monolayer with cargo and PtdIns(4,5)P2) [2] of the same molecule?
A: 15 nM

Q: What about the overall Kd (monolayer with cargo and PtdIns(4,5)P2, 35 mN/m) [2] of the same molecule?
A: 64 nM

Q: And the residence time (1/koff) on the monolayer with PtdIns(4,5)P2 [2]?
A: 5560 s

Q: And the surface coverage of AP2 on the monolayer (with PtdIns(4,5)P2) [3]?
A: 24%

Q: And the surface coverage of AP2 on the monolayer (with PtdIns(4,5)P2) [4]?
A: 51%

Q: Which “effect on liquid expanded (LE) phase” value [5] does the source give for `CCCCCCCCCCCCCCCC(=O)OC[C@H](COP(=O)(O)OCCNC(=O)CCCc1ccc(N2C(=O)CC(SC[C@H](N)C(=O)N[C@@H](Cc3c[nH]cn3)C(=O)N[C@@H](CCCNC(=N)N)C(=O)N[C@@H](CCCNC(=N)N)C(=O)N[C@@H](CCCNC(=N)N)C(=O)N[C@@H](CCC(N)=O)C(=O)N[C@@H](C)C(=O)N[C@@H](CCC(=O)O)C(=O)N[C@@H](CCCNC(=N)N)C(=O)N[C@@H](CCSC)C(=O)N[C@@H](COP(=O)(O)O)C(=O)N[C@@H](CCC(N)=O)C(=O)N[C@H](C(=O)N[C@@H](CCCCN)C(=O)N[C@@H](CCCNC(=N)N)C(=O)N[C@@H](CC(C)C)C(=O)N[C@@H](CC(C)C)C(=O)N[C@@H](CO)C(=O)N[C@@H](CCC(=O)O)C(=O)N[C@@H](CCCCN)C(=O)O)[C@@H](C)CC)C2=O)cc1)OC(=O)CCCCCCCCCCCCCCC` (stereo partly drawn) [CD4] (H-C(X1)HRRRQAERM[pS]QIKRLLSEK-OH; N-terminus and C-terminus assumed) here?
A: did not alter the existence of the LE phase

Q: And the “surface coverage of AP2” value ([6]; open AP2 conformation)?
A: 24%

Q: And the “distance of AP2 center-of-mass to membrane head group” value ([6]; open AP2 conformation (2xa7))?
A: 10 ± 4 Å

Q: And the “change in lateral pressure ΔΠ∞ on addition of cargo” value ([7]; AP2, Π0 = 25 mN/m, vs PtdIns(4,5)P2-only)?
A: further increases in lateral pressure

Q: What about the “AP2 concentration above which biphasic binding behavior is observed” value ([7]; cargo-presenting monolayer vs PtdIns(4,5)P2-only) of the same molecule?
A: > 10 nM

Q: What about the “total thickness of membrane-bound AP2” value [8] of the same molecule?
A: 84 ± 6 Å

Q: And the “location of cargo peptides in monolayer” value [9]?
A: confined to the headgroups layer

Q: What about the “increment of bright spots' thickness after AP2” value [10] of the same molecule?
A: A similar increment was also found
